Experimental data published in ChEMBL document CHEMBL2331336, “Discovery and structure-activity relationship of 1,3-cyclohexyl amide derivatives as novel mGluR5 negative allosteric modulators” (Bioorg Med Chem Lett, 2013).
In brackets after ≈: the same amount, converted by molar mass. Activity calls are given as the source filed them. The rule behind the calls is not given here.

Experiments:
[1] = target: T1, Metabotropic glutamate receptor 5 (Homo sapiens, UniProt P41594); experiment: Antagonist activity at human mGluR5 expressed in HEK293 cells assessed as inhibition of Ca2+ mobilization by FLIPR assay; assay type: functional, cell-based
[2] = target: T1, Metabotropic glutamate receptor 5; experiment: Displacement of [3H]-ABP688 from human mGluR5 expressed in HEK293 cells after 60 mins by scintillation counting; assay type: cell-based
Liver microsomes [3] = experiment: Intrinsic clearance in human liver microsomes; assay type: ADME, Microsome; design: unit not given here
[4] = Plasma protein binding in human; assay type: ADME, cell-free; conditions: read-out: PPB (converted)
[5] = target: T2, Metabotropic glutamate receptor 1 (Rattus norvegicus, UniProt P23385); experiment: Antagonist activity at rat mGluR1 expressed in HEK293 cells assessed as inhibition of Ca2+ mobilization by FLIPR assay; assay type: functional, cell-based
Procedure, shortened: (§1)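 Rat mGluR1 stably in HEK293 cells (1.5% calf serum medium), seeded 24 h earlier, Fluo-4 loaded 1 h at 37 °C in HBSS/HEPES pH 7.4 with probenecid. Curves fitted with Hill equation.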

Liver = experiment: Intrinsic clearance in mouse liver microsomes; assay type: ADME, Microsome
[6] = Kinetic solubility of the compound in potassium phosphate buffer after 4 hrs; assay type: physicochemical; conditions: read-out: Kinetic_solubility
Procedure, shortened: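 Kinetic solubility: compound from 10 mM DMSO stock diluted into 25 mM potassium phosphate buffer and shaken 4 h. Supernatant analyzed by UPLC with PDA detection at 254 nm.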

[7] = target: T2, Metabotropic glutamate receptor 1; experiment: Agonist activity at rat mGluR1 expressed in HEK293 cells assessed as Ca2+ mobilization by FLIPR assay; assay type: functional, cell-based; procedure, shortened: as §1
Liver microsomes [8] = experiment: Intrinsic clearance in rat liver microsomes; assay type: ADME, Microsome
[9] = Drug uptake in CD-1 mouse brain at 10 mg/kg, po at 1 hr; assay type: ADME, organism-based; design: dose 10 mg/kg, route oral; conditions: read-out: Drug uptake
[10] = Plasma concentration in CD-1 mouse at 10 mg/kg, po at 1 hr; assay type: ADME, organism-based; design: dose 10 mg/kg, route oral
[11] = Plasma concentration in CD-1 mouse at 10 mg/kg, sc at 1 hr; assay type: ADME, organism-based; design: dose 10 mg/kg, route subcutaneous
Procedure, shortened: (§2)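 CD-1 mice (n = 2), 10 mg/kg SC in 20% hydroxypropyl-β-cyclodextrin in water. Brain and plasma sampled at 1 h; averages reported. Quantification limits were 2 ng/g for brain and 2 ng/mL for plasma. Kupp is the ratio of unbound brain to unbound plasma concentration.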

[12] = Drug uptake in CD-1 mouse brain at 10 mg/kg, sc at 1 hr; assay type: ADME, organism-based; design: dose 10 mg/kg, route subcutaneous; conditions: read-out: Drug uptake; procedure, shortened: as §2
Plasma = experiment: Fraction unbound in mouse plasma; assay type: ADME, cell-free
[13] = Ratio of fraction unbound in brain to plasma of CD-1 mouse brain at 10 mg/kg, sc at 1 hr; assay type: ADME, organism-based; design: dose 10 mg/kg, route subcutaneous; conditions: in vivo; procedure, shortened: as §2
[14] = Fraction unbound in mouse brain; assay type: ADME, tissue-based
[15] = Ratio of drug uptake in brain to plasma of CD-1 mouse at 10 mg/kg, po at 1 hr; assay type: ADME, organism-based; design: dose 10 mg/kg, route oral; conditions: read-out: BPR
[16] = Ratio of drug uptake in brain to plasma of CD-1 mouse at 10 mg/kg, sc at 1 hr; assay type: ADME, organism-based; design: dose 10 mg/kg, route subcutaneous; conditions: read-out: BPR; procedure, shortened: as §2
Mus musculus = experiment: Anxiolytic-like activity in mouse at 30 mg/kg, sc measured after 1 hr by marble burying test; assay type: functional, organism-based; design: dose 30 mg/kg
Procedure, shortened: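 Male CD-1 mice, n = 12 per group, given 3, 10 or 30 mg/kg sc in 20% HPβCD (5 mL/kg); buspirone 10 mg/kg sc in water as positive control. Mice were placed singly in cages for a 30 min session, and marbles buried out of 20 were counted. One-way ANOVA with Dunnett's test.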

T2 sequence (P23385 whole entry): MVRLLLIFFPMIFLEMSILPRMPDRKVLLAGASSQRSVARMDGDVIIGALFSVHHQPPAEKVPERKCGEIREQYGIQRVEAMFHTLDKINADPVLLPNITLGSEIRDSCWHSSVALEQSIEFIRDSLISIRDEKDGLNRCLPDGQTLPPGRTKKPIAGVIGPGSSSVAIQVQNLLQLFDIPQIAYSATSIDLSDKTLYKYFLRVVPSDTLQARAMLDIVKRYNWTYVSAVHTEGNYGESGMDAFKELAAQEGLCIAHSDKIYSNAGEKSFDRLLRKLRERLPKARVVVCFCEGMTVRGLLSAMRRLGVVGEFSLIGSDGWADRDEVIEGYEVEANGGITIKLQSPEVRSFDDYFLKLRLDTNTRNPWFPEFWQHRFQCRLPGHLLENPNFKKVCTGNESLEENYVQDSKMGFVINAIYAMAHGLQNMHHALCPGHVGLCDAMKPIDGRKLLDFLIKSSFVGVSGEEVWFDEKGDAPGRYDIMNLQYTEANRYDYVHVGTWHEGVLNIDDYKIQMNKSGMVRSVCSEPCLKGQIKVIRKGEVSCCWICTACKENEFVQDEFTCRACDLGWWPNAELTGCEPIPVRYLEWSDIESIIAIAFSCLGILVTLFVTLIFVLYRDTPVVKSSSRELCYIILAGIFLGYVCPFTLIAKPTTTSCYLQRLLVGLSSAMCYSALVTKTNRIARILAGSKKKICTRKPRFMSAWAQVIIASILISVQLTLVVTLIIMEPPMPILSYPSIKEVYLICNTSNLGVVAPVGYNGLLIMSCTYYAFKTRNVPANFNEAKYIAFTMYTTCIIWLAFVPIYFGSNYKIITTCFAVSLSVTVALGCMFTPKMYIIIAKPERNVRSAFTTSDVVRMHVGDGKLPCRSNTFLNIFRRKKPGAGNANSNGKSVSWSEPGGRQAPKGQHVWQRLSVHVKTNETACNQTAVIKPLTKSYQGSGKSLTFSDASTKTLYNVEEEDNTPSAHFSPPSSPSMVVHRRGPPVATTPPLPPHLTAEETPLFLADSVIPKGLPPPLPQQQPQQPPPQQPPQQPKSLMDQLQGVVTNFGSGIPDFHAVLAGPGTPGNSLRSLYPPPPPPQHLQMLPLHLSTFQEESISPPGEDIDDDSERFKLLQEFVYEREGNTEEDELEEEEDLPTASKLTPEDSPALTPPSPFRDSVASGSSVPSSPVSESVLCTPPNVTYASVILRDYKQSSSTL
T1 sequence (P41594 whole entry): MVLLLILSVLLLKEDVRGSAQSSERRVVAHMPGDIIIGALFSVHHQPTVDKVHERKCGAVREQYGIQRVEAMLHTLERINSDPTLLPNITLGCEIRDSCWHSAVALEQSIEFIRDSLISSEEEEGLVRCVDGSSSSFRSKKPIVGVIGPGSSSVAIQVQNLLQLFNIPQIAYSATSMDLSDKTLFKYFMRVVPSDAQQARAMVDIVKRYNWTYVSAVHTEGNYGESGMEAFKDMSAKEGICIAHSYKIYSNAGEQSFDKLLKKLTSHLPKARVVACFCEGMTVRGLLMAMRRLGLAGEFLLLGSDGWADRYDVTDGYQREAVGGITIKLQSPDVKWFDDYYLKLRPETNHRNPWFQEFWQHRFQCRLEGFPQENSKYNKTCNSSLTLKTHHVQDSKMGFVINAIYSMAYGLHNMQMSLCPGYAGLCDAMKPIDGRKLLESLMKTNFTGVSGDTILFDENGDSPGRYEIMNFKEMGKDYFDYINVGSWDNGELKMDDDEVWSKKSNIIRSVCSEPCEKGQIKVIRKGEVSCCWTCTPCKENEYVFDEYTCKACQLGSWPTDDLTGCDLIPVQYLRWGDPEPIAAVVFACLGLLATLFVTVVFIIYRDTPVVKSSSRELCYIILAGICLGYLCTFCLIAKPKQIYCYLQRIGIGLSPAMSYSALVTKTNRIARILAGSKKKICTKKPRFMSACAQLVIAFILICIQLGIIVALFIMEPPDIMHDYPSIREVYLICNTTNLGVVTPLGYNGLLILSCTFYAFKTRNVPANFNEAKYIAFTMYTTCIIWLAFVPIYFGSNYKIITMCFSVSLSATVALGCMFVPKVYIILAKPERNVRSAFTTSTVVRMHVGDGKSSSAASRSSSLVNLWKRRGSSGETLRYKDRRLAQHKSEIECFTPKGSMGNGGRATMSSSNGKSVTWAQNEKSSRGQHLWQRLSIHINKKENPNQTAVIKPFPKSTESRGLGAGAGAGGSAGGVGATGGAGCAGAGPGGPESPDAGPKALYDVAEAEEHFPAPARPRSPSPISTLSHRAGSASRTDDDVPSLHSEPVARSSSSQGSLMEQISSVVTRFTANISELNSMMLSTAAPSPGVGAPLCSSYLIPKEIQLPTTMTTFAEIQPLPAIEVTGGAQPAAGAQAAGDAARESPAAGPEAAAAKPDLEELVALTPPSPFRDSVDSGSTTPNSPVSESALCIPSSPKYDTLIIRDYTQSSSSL

SMILES: O=C(N[C@H]1CCC[C@H](NC(=O)c2cccc(Cl)c2)C1)c1ccncc1 (relative stereo)
- IC50 [1]: 300 nM
- Ki [2]: 445 nM

SMILES: Cc1cccc(C(=O)N[C@H]2CCC[C@H](NC(=O)c3cccc(Cl)c3)C2)n1 (racemic)
- IC50 [1]: 290 nM
- Ki [2]: 582 nM

SMILES: Cc1cccc(C(=O)N[C@H]2CCC[C@H](NC(=O)c3ccccn3)C2)c1 (relative stereo)
- IC50 [1]: 1000 nM

SMILES: O=C(N[C@@H]1CCC[C@@H](C(=O)Nc2ccccn2)C1)c1cccc(Cl)c1
- IC50 [1]: 5000 nM

SMILES: Cc1cccc(C(=O)N[C@H]2CCC[C@@]3(CN=C(c4cccc(Cl)c4)O3)C2)n1 (relative stereo)
- IC50 [1]: 1510 nM

SMILES: O=C(N[C@H]1CCC[C@H](NC(=O)c2ccccc2F)C1)c1cccc(Cl)c1 (relative stereo)
- IC50 [1]: 175 nM
- Ki [2]: 760 nM

SMILES: Cc1ccnc(C(=O)N[C@H]2CCC[C@H](NC(=O)c3cccc(Cl)c3)C2)c1 (relative stereo)
- IC50 [1]: 3400 nM

SMILES: O=C(N[C@H]1CCC[C@H](NC(=O)c2cccc(Cl)c2)C1)c1ccc(F)cc1 (relative stereo)
- IC50 [1]: 194 nM
- Ki [2]: 492 nM

SMILES: COc1cccc(C(=O)NC2CCCC(NC(=O)c3ccccn3)C2)c1 (mixture of isomers)
- IC50 [1]: > 10000 nM

SMILES: N#Cc1cccc(C(=O)N[C@@H]2CCC[C@H](NC(=O)c3ccccn3)C2)c1 (relative stereo)
- IC50 [1]: > 10000 nM

SMILES: N#Cc1cccc(C(=O)N[C@@H]2CCC[C@@H](NC(=O)c3ccccn3)C2)c1
- Intrinsic clearance (Liver microsomes [3]): 0.5
- fraction unbound [4]: 0.157
- IC50 [5]: > 10000 nM
- Intrinsic clearance (Liver): 1.8 mL/min
- IC50 [1]: 231 nM
- solubility kinetic at 4 h [6]: 240 µM (≈ 83.6 µg/mL)
- Ki [2]: 1270 nM
- EC50 [7]: > 10000 nM
- Intrinsic clearance (Liver microsomes [8]): 8.3 mL/min

SMILES: CN(C(=O)c1cccc(Cl)c1)C1CCCC(NC(=O)c2cccc(Cl)c2)C1 (stereo unspecified)
- IC50 [1]: > 10000 nM

SMILES: O=C(N[C@H]1CCC[C@H](NC(=O)c2cccc(Cl)c2)C1)c1cccnc1 (relative stereo)
- IC50 [1]: 612 nM

SMILES: N#Cc1cccc(C(=O)N[C@@H]2CCC[C@@H](C(=O)Nc3ccccn3)C2)c1
- IC50 [1]: > 10000 nM

SMILES: Cc1cccnc1C(=O)N[C@H]1CCC[C@H](NC(=O)c2cccc(Cl)c2)C1 (relative stereo)
- IC50 [1]: 7840 nM

SMILES: O=C(Cc1ccccn1)N[C@H]1CCC[C@H](NC(=O)c2cccc(Cl)c2)C1 (relative stereo)
- IC50 [1]: > 10000 nM

SMILES: Cc1cccc(C(=O)N[C@H]2CCC[C@]3(CN=C(c4cccc(Cl)c4)O3)C2)n1
- concentration at 1 h [9]: 9 nM
- concentration at 1 h [10]: 17 nM
- Intrinsic clearance (Liver microsomes [3]): 13
- concentration at 1 h [11]: 1180 nM
- concentration at 1 h [12]: 910 nM
- Cp(f) (Plasma): 0.2%
- IC50 [5]: > 10000 nM
- Intrinsic clearance (Liver): 12.5 mL/min
- IC50 [1]: 23 nM
- Ratio [13]: 1.1
- fraction unbound [14]: 0.003
- Kp at 1 h [15]: 0.5
- Kp at 1 h [16]: 0.8
- EC50 [7]: > 10000 nM
- Activity (Mus musculus): Active
- Intrinsic clearance (Liver microsomes [8]): 48 mL/min

SMILES: O=C(N[C@H]1CCC[C@H](NC(=O)C2CCCCC2)C1)c1cccc(Cl)c1 (relative stereo)
- IC50 [1]: 857 nM

SMILES: Cc1cccc(C(=O)N[C@@H]2CCC[C@@]3(CN=C(c4cccc(Cl)c4)O3)C2)n1 (relative stereo)
- IC50 [1]: 72 nM

SMILES: O=C(N[C@H]1CCC[C@H](NC(=O)c2cnccn2)C1)c1cccc(Cl)c1 (relative stereo)
- IC50 [1]: 1370 nM

SMILES: N#Cc1cccc(C(=O)N[C@H]2CCC[C@H](NC(=O)c3ccccn3)C2)c1
- IC50 [1]: > 10000 nM

SMILES: O=C(NC1CCCC2(CN=C(c3cccc(Cl)c3)O2)C1)c1cccnc1 (mixture of isomers)
- IC50 [1]: > 10000 nM

SMILES: O=C(NC1CCCC2(CN=C(c3cccc(Cl)c3)O2)C1)c1ccccn1 (mixture of isomers)
- IC50 [1]: 647 nM
- Ki [2]: 30 nM
